Assay [1] concerns the target T1, D(2) dopamine receptor (Homo sapiens, UniProt P14416). Description: Compound at 1 uM was tested for the inhibition of radioligand [3H]spiperone binding to recombinant human Dopamine receptor D2L. In outline:
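D2L (human, CHO-expressed) membranes; [3H]spiperone, 25 °C, 120 min; pH 7.4 Tris-HCl/NaCl/EDTA; nonspecific with 10 μM haloperidol. Compound at 1 μM, percent inhibition in duplicate; filtration, scintillation counting.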

In assay [2] the target is T1, D(2) dopamine receptor. Description: Compound at 1 uM was tested for the inhibition of radioligand [3H]spiperone binding to recombinant human Dopamine receptor D2S. In outline: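 Human D2S in CHO membranes; [3H]spiperone, 37 °C for 120 min in 50 mM Tris-HCl, 150 mM NaCl, 5 mM EDTA, pH 7.4; 10 μM haloperidol for nonspecific binding. Percent inhibition at 1 μM, duplicate; filtration, scintillation counting.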

Assay [3] deals with T2, Alpha-2B adrenergic receptor (Rattus norvegicus) (UniProt P19328).
T2 sequence (whole entry): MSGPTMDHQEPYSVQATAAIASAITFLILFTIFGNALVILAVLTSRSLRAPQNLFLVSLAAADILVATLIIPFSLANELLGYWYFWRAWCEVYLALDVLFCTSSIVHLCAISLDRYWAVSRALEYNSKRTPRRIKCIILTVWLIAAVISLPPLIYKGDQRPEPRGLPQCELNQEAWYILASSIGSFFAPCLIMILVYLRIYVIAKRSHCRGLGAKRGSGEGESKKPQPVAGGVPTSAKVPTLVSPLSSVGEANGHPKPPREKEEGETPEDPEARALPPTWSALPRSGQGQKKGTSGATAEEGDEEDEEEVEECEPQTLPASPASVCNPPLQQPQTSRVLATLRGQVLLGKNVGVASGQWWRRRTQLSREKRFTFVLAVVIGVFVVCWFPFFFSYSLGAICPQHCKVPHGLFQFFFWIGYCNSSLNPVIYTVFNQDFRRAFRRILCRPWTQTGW
The assay is described as follows: Compound at 1 uM was tested for the inhibition of radioligand [3H]yohimbine binding to rat alpha-2B adrenergic receptor. The method in brief:
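Rat kidney cortical membranes; [3H]yohimbine, 25 °C for 30 min, pH 7.4 Tris-HCl/NaCl/EDTA; 10 μM phentolamine for nonspecific binding. Percent inhibition at 1 μM compound, in duplicate; filtration, scintillation counting.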

For assay [4], the target named is Serotonin 1 (5-HT1) receptor (Rattus norvegicus) (UniProt P28564+P30940+P19327+P28565). The assay is described as follows: Compound at 1 uM was tested for the inhibition of radioligand [3H]5-HT binding to 5-hydroxytryptamine 1 receptor in rat cerebral cortex. The class given is tissue-based. The method in brief:
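Rat cerebral cortex membranes; [3H]5-HT, 10 min at 37 °C, Tris-HCl/NaCl/EDTA buffer pH 7.4; 10 μM 5-HT for nonspecific binding. Filtered, washed three to four times, scintillation counted. Percent inhibition at 1 μM test compound, in duplicate.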

The target in assay [5] is Histamine H1 receptor (Cavia porcellus) (UniProt P31389). The assay is described as follows: Compound at 1 uM was tested for the inhibition of radioligand [3H]pyrilamine binding to central histamine H1 receptor in guinea pig brain. The method in brief: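 Central H1 from guinea pig brain membranes; [3H]pyrilamine 25 °C for 60 min, pH 7.4 Tris-HCl/NaCl/EDTA buffer; 1 μM pyrilamine for nonspecific binding. Percent inhibition by compound at 1 μM, duplicate; filtered, scintillation counted.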

The target in assay [6] is T3, Alpha-2C adrenergic receptor (Homo sapiens) (UniProt P18825).
T3 sequence (whole entry): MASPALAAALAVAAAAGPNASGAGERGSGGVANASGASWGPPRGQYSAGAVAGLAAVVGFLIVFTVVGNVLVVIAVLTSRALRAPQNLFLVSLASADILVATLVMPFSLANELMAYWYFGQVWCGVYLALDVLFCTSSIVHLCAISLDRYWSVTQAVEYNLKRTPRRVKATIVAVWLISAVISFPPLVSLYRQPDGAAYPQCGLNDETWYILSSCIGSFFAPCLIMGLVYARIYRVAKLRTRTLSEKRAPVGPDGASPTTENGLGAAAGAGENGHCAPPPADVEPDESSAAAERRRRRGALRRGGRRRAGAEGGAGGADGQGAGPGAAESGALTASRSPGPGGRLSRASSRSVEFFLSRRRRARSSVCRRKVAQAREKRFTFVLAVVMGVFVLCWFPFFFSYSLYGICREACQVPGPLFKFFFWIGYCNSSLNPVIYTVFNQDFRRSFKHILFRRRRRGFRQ
The assay is described as follows: Compound at 1 uM was tested for the inhibition of radioligand [3H]MK-912 binding to recombinant human alpha-2C adrenergic receptor. The method in brief:
(§1)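 Recombinant human α2a or α2c receptors in CHO cell membranes; [3H]MK912, 60 min at 25 °C in 50 mM Tris-HCl, 150 mM NaCl, 5 mM EDTA, pH 7.4; WB4101 (10 μM) for nonspecific binding. Percent inhibition at 1 μM in duplicate; filtration, scintillation counting.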

Assay [7] deals with T4, Alpha-2A adrenergic receptor (Homo sapiens) (UniProt P08913).
T4 sequence (whole entry): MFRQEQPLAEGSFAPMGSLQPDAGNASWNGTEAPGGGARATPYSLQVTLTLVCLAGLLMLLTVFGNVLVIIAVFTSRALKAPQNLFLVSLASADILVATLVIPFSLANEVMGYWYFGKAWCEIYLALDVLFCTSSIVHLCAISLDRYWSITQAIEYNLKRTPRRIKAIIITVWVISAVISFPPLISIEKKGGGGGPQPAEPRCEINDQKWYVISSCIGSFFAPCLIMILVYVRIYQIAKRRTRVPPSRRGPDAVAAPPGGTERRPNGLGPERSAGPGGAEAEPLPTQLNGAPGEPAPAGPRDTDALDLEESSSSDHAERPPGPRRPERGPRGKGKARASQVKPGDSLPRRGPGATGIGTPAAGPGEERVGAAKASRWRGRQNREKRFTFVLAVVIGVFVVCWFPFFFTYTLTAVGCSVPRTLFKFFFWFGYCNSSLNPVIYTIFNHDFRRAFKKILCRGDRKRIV
The assay is described as follows: Compound at 1 uM was tested for the inhibition of radioligand [3H]MK-912 binding to recombinant human alpha-2A adrenergic receptor. In outline:
as §1

Assay [8] has as its target 5-hydroxytryptamine receptor 7 (Homo sapiens, UniProt P34969). Description: Compound at 1 uM was tested for the inhibition of radioligand [3H]LSD binding to recombinant human 5-hydroxytryptamine 7 receptor. The method in brief:
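Human 5-HT7 expressed in CHO cells; [3H]LSD, 120 min at 37 °C, pH 7.4 Tris-HCl/NaCl/EDTA; 5 μM 5-HT for nonspecific binding. Compound at 1 μM, duplicate determinations of percent inhibition; filtration, scintillation counting.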

Assay [9] has as its target Adrenergic receptors; alpha-1 A & B (Homo sapiens) (UniProt P35348+P35368). The assay is described as follows: Ratio of binding affinity towards Alpha1b to Alpha-1A. The class given is protein assay. In outline: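 Human α1a, α1b and α1d cDNAs transiently expressed in COS-1 cells (DEAE-dextran); membranes harvested 72 h post-transfection. Competition versus 50 pM [125I]HEAT (final), 0.1 pM–10 μM test compound in half-log steps, in TNE buffer pH 7.4. Membrane protein 0.1 μg (α1a, α1b) or 2.6 μg (α1d); 1 h at 25 °C. Filtration, scintillation counting; Ki = IC50/(1 + [L]/Kd). Ratios are subtype Ki over α1a Ki.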

Structures are written as SMILES.

T1 sequence (P14416 whole entry): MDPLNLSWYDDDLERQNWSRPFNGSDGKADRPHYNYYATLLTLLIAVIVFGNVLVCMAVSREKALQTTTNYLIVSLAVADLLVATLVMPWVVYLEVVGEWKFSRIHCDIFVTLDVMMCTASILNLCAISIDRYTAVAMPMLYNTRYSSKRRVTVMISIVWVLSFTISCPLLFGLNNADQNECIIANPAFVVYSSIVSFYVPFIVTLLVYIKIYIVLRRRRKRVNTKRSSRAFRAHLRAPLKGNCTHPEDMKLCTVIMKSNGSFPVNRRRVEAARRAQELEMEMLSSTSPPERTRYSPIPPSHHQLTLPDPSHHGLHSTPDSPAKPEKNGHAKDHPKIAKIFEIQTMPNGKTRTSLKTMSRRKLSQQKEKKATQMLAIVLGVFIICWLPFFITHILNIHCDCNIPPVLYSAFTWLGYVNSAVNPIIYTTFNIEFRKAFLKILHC
5-hydroxytryptamine receptor 7, sequence (P34969 whole entry): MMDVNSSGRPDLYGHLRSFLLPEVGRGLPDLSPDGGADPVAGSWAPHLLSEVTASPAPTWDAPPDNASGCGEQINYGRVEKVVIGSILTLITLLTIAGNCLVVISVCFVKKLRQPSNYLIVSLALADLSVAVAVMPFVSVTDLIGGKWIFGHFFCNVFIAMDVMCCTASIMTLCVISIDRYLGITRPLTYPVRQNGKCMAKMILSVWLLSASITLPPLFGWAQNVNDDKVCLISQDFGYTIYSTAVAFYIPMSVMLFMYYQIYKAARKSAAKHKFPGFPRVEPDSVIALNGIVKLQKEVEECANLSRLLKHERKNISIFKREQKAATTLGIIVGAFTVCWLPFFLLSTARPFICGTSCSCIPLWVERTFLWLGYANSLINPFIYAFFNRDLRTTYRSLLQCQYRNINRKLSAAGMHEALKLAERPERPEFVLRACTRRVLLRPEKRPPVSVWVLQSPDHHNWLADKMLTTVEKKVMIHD
Histamine H1 receptor (Cavia porcellus), sequence (P31389 whole entry): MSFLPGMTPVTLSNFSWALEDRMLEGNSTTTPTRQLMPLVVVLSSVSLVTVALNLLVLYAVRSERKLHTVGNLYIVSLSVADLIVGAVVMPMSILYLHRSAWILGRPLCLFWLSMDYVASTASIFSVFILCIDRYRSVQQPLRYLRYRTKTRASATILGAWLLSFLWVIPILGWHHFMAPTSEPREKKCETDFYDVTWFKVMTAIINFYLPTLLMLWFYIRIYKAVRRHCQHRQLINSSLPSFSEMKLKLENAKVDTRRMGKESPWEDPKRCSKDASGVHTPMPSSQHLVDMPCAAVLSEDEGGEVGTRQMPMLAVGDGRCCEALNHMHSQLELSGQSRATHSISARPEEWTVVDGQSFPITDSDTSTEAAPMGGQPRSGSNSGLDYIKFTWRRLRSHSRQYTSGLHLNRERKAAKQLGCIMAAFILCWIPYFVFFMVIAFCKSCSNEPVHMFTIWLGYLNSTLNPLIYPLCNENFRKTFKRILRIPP

Turning to `Cc1ccc(N2C(=O)c3ccc(C(=O)NC[C@H](O)CN4CCN(c5ccccc5OC(C)C)CC4)cc3C2=O)cc1`, the inhibition (usually how much of the control response was suppressed) at D(2) dopamine receptor [1] worked out at 68%; on D(2) dopamine receptor [2], 70%; in [3], 75%; in assay [4], 64%; in assay [5] it was 93%; in assay [6], 14%. Besides, the inhibition is 19% in assay [7] and 90% in [8]. Also, in assay [9], the Ratio is more than 5690.
Regarding `CC(C)Oc1ccccc1N1CCN(CCCNC(=O)c2ccc3c(c2)C(=O)N(c2cccc(F)c2)C3=O)CC1`, the inhibition at D(2) dopamine receptor [1] was found to be 89%; on D(2) dopamine receptor [2] it was 90%; in assay [3], 78%; in [4], 88%; in assay [5], 87%; in assay [6] it was 86%. Moreover, the inhibition in [7] was determined as 78%; in [8] it was 92%. Moreover, in assay [9], the Ratio is 1180.
With `CC(C)Oc1ccccc1N1CCN(C[C@@H](O)CNC(=O)c2ccc3c(c2)C(=O)N(c2cccc(F)c2)C3=O)CC1`, the inhibition came out at 55% at D(2) dopamine receptor [1]; 51% on D(2) dopamine receptor [2]; 70% in assay [3]; 49% in assay [4]; 95% in assay [5]; 8% in assay [6]. In addition, the inhibition was 29% in assay [7] and 95% in assay [8]. For the same molecule, the Ratio in [9] is more than 1960.
Regarding `CCOc1ccccc1OCCN[C@H](C)Cc1ccc(OC)c(S(N)(=O)=O)c1` [TAMSULOSIN], the inhibition on D(2) dopamine receptor [1] turned out to be 53%; at D(2) dopamine receptor [2], 73%; in assay [3], 86%; in [4], 62%; in assay [5], 18%; in [6] it was 41%. The inhibition came to 82% in assay [7] and 74% in assay [8].
Take `CC(C)Oc1ccccc1N1CCN(C[C@@H](O)CNC(=O)c2ccc3c(c2)C(=O)N(c2ccc(N(C)C)cc2)C3=O)CC1`: the inhibition came to 71% at D(2) dopamine receptor [1]; 71% at D(2) dopamine receptor [2]; 73% in [3]; 66% in assay [4]; 88% in assay [5]; 11% in [6]. Moreover, the inhibition was determined as 18% in [7] and 95% in assay [8]. In assay [9], the Ratio was more than 6060.
Consider `Cc1ccc(N2C(=O)c3ccc(C(=O)NCCCN4CCN(c5ccccc5OC(C)C)CC4)cc3C2=O)cc1`, for which the inhibition at D(2) dopamine receptor [1] was determined as 83%; at D(2) dopamine receptor [2], 94%; in assay [3] it was 66%; in assay [4], 69%; in assay [5], 97%; in [6], 83%. For the same molecule, the inhibition in assay [7] was 87%; in [8], 95%. Besides, the Ratio in assay [9] was more than 12500.
As to `COc1ccc(N2C(=O)c3ccc(C(=O)NCCCN4CCN(c5ccccc5OC(C)C)CC4)cc3C2=O)cc1`, the inhibition on D(2) dopamine receptor [1] was 83%; at D(2) dopamine receptor [2], 87%; in assay [3], 79%; in [4], 90%; in assay [5], 97%; in assay [6], 76%. Besides, the inhibition was found to be 80% in [7] and 92% in [8]. In addition, the Ratio in assay [9] was 3280.

The values are drawn from ChEMBL document CHEMBL1133729, “Design, synthesis, and structure-activity relationships of phthalimide-phenylpiperazines: a novel series of potent and selective alpha(1)(a)-adrenergic receptor antagonists” (J Med Chem, 2000).
